Source: ChEMBL document CHEMBL4725336, “Anti-cancer potential of (1,2-dihydronaphtho[2,1-b]furan-2-yl)methanone derivatives” (Bioorg Med Chem Lett, 2020)
The source made the active and inactive calls. The rule behind the calls is not given here.

Legend:
MDA-MB-468 [1] = assay: Induction of apoptosis in human MDA-MB-468 cells assessed as activation of caspase-3 cleavage at 10 to 30 uM by Western blot analysis; type: functional, cell-based; settings: dose microM 10-30
How it was run: (§1)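 MDA-MB-468 cells were treated with 10, 20 and 30 μM. Bcl2, Bax, cleaved caspase-3, p53 and pBad were probed by Western blot, and band expression was quantified.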

MDA-MB-468 [2] = assay: Induction of ROS generation in human MDA-MB-468 cells assessed as increase in fluorescence intensity at 10 to 30 uM after 12 hrs in presence of ROS scavenger NAC by DCFDA staining based microscopy analysis; type: functional, cell-based; settings: dose microM 10-30, time 12.0 hrs
How it was run: (§2)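 Cells were pre-treated with 10 mM N-acetyl cysteine (ROS scavenger), then given 10, 20 or 30 μM for 12 h. They were stained with 100 μM DCFDA for 30 min and read by fluorescence microscopy and spectrophotometric intensity. Three experiments, mean ±SD.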

MDA-MB-231 = assay: Antiproliferative activity against human MDA-MB-231 cells assessed as inhibition of cell proliferation by MTT assay; type: functional; settings: read-out: LD50 (the source's name)
How it was run: (§3)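 MTT proliferation assay; cells exposed to compounds across 0-50 μM; LD50 derived from dose-dependent survival. Triple-negative MDA-MB-468, MDA-MB-231 and 4T1, ER+/PR+ MCF-7, and non-cancerous lung fibroblast WI-38 tested.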

4T1 = assay: Antiproliferative activity against mouse 4T1 cells assessed as inhibition of cell proliferation by MTT assay; type: functional; settings: read-out: LD50 (the source's name); how it was run: as §3
MDA-MB-468 [3] = assay: Induction of mitochondrial membrane potential loss in human MDA-MB-468 cells by JC-1 staining based analysis; type: functional, cell-based; settings: dose microM 10-30
How it was run: (§4)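 Cells were given 10, 20 and 30 μM and stained with JC-1. Mitochondrial membrane potential change was read as the shift from red to green fluorescence, i.e. the red/green ratio, across concentration and time.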

MDA-MB-468 [4] = assay: Induction of ROS generation in human MDA-MB-468 cells assessed as increase in fluorescence intensity after 12 hrs by DCFDA staining based microscopy analysis; type: functional, cell-based; settings: dose microM 10-30, time 12.0 hrs
How it was run: (§5)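 Cells were exposed to 0, 10, 20 or 30 μM for 12 h, then stained with DCFDA (100 μM) for 30 min. Green fluorescence was imaged by microscopy and intensity was also read spectrophotometrically. Data are the mean of three experiments ±SD.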

MDA-MB-468 [5] = assay: Induction of apoptosis in human MDA-MB-468 cells at 30 uM measured after 24 hrs by annexinV-FITC/propidium iodide staining based flow cytometry analysis relative to control; type: functional
How it was run: (§6)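 Cells were treated with 0, 10, 20 and 30 μM for 24 h, then stained with Annexin V-FITC/PI. Apoptotic cells were quantified by flow cytometry from dot plots against untreated cells.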

[6] = Selectivity index, ratio of LD50 for human WI-38 cells to LD50 for human MDA-MB-468 cells assessed as inhibition of cell proliferation by MTT assay; type: toxicity; settings: WI-38 cells and MDA-MB-468 cells, read-out: Selectivity Index
How it was run: (§7)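 MTT proliferation assay on cells treated with 0–50 μM. LD50 was derived for each cell line, and the selectivity index was calculated as WI-38 LD50 divided by cancer-cell LD50.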

[7] = Selectivity index, ratio of LD50 for human WI-38 cells to LD50 for mouse 4T1 cells assessed as inhibition of cell proliferation by MTT assay
How it was run: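 Selectivity index computed as MTT-derived LD50 in non-cancerous WI-38 lung fibroblasts divided by LD50 in the cancer line (cells exposed to 0-50 μM).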

MCF7 [8] = assay: Induction of apoptosis in human MCF7 cells at 30 uM measured after 24 hrs by annexinV-FITC/propidium iodide staining based flow cytometry analysis relative to control; type: functional; how it was run: as §6
WI-38 [9] = assay: Induction of apoptosis in human WI-38 cells assessed as increase in cleaved caspase-3 expression at 10 to 30 uM by Western blot analysis; type: cell-based; settings: wi-38, 30 µM, dose 10-30 µM
MDA-MB-468 [10] = assay: Induction of apoptosis in human MDA-MB-468 cells assessed as increase in cleaved caspase-3 expression at 10 to 30 uM in presence of pan-caspase inhibitor z-VAD-FMK by Western blot analysis; type: functional, cell-based; settings: dose microM 10-30
How it was run: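 MDA-MB-468 cells were exposed to the caspase inhibitor Z-VAD-FMK, then treated with 10, 20 or 30 μM. Cleaved caspase-3 was detected by Western blot and quantified.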

MCF7 [11] = assay: Induction of mitochondrial ROS production in human MCF7 cells at 10 to 30 uM by MitoSox red dye based spectrofluorimetric analysis; type: functional, cell-based; settings: dose microM 10-30
How it was run: (§8)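 Cells were treated at 10, 20 and 30 μM and stained with MitoSOX Red. Red fluorescence from oxidized product was imaged and its intensity measured spectroscopically. Mean of three experiments ±SD.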

MCF7 [12] = assay: Induction of mitochondrial membrane potential loss in human MCF7 cells at 10 to 30 uM by JC-1 staining based analysis; type: functional, cell-based; settings: dose microM 10-30, TDE = time-dependent effect; how it was run: as §4
[13] = Selectivity index, ratio of LD50 for human WI-38 cells to LD50 for human MCF7 cells assessed as inhibition of cell proliferation by MTT assay; type: toxicity; settings: WI-38 cells and MCF7 cells, read-out: Selectivity Index; how it was run: as §7
MCF7 [14] = assay: Antiproliferative activity against human MCF7 cells assessed as inhibition of cell proliferation by MTT assay; type: functional; settings: read-out: LD50 (the source's name); how it was run: as §3
MDA-MB-468 [15] = assay: Induction of apoptosis in human MDA-MB-468 cells assessed as increase in p53 expression at 10 to 30 uM by Western blot analysis; type: functional, cell-based; settings: dose microM 10-30; how it was run: as §1
MDA-MB-468 [16] = assay: Induction of DNA damage in human MDA-MB-468 cells assessed as tail length at 30 uM measured after 24 hrs by comet assay; type: functional
How it was run: (§9)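 Cells given 0, 10, 20 and 30 μM; DNA strand breaks were assessed by single-cell gel electrophoresis (comet assay). Fragmented DNA migrates toward the anode, and tail length was measured against untreated cells.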

MCF7 [17] = assay: Induction of ROS generation in human MCF7 cells assessed as increase in fluorescence intensity after 12 hrs by DCFDA staining based microscopy analysis; type: functional, cell-based; settings: dose microM 10-30, time 12.0 hrs; how it was run: as §5
WI-38 [18] = assay: Induction of mitochondrial membrane potential loss in human WI-38 cells at 10 to 30 uM by JC-1 staining based analysis; type: cell-based; settings: wi-38, 30 µM, dose 10-30 µM; how it was run: as §4
MDA-MB-468 [19] = assay: Induction of apoptosis in human MDA-MB-468 cells measured after 24 hrs by annexinV-FITC/propidium iodide staining based flow cytometry analysis; type: functional, cell-based; settings: dose microM 10-30, time 24.0 hrs; how it was run: as §6
MDA-MB-468 [20] = assay: Induction of mitochondrial ROS production in human MDA-MB-468 cells at 10 to 30 uM by MitoSox red dye based spectrofluorimetric analysis; type: functional, cell-based; settings: dose microM 10-30; how it was run: as §8
MDA-MB-468 [21] = assay: Induction of apoptosis in human MDA-MB-468 cells assessed as increase in BAX/Bcl2 expression ratio at 10 to 30 uM by Western blot analysis; type: functional, cell-based; settings: dose microM 10-30; how it was run: as §1
WI-38 [22] = assay: Induction of apoptosis in human WI-38 cells at 10 to 30 uM measured after 24 hrs by annexinV-FITC/propidium iodide staining based flow cytometry analysis; type: cell-based; settings: wi-38, 24 h, dose 10-30 µM; how it was run: as §6
MCF7 [23] = assay: Induction of mitochondrial membrane potential loss in human MCF7 cells by JC-1 staining based analysis; type: functional, cell-based; settings: dose microM 10-30; how it was run: as §4
[24] = Cytotoxicity against human WI-38 cells assessed as inhibition of cell proliferation by MTT assay; type: cell-based; settings: read-out: LD50 (the source's name); how it was run: as §3
MDA-MB-468 [25] = assay: Induction of DNA damage in human MDA-MB-468 cells assessed as tail length at 20 uM measured after 24 hrs by comet assay; type: functional; how it was run: as §9
MDA-MB-468 [26] = assay: Induction of mitochondrial membrane potential loss in human MDA-MB-468 cells at 10 to 30 uM by JC-1 staining based analysis; type: functional, cell-based; settings: dose microM 10-30, TDE = time-dependent effect; how it was run: as §4
[27] = Selectivity index, ratio of LD50 for human WI-38 cells to LD50 for human MDA-MB-231 cells assessed as inhibition of cell proliferation by MTT assay; type: toxicity; settings: WI-38 cells and MDA-MB-231 cells, read-out: Selectivity Index
MCF7 [28] = assay: Induction of ROS generation in human MCF7 cells assessed as increase in fluorescence intensity at 10 to 30 uM after 12 hrs in presence of ROS scavenger NAC by DCFDA staining based microscopy analysis; type: functional, cell-based; settings: dose microM 10-30, time 12.0 hrs; how it was run: as §2
MCF7 [29] = assay: Induction of apoptosis in human MCF7 cells measured after 24 hrs by annexinV-FITC/propidium iodide staining based flow cytometry analysis; type: functional, cell-based; settings: dose microM 10-30, time 24.0 hrs; how it was run: as §6
MDA-MB-468 [30] = assay: Induction of apoptosis in human MDA-MB-468 cells assessed as decrease in pBad expression at 10 to 30 uM by Western blot analysis; type: functional, cell-based; settings: dose microM 10-30; how it was run: as §1
WI-38 [31] = assay: Induction of ROS generation in human WI-38 cells assessed as increase in fluorescence intensity at 10 to 30 uM after 12 hrs by DCFDA staining based microscopy analysis; type: cell-based; settings: wi-38, 12 h, dose 10-30 µM; how it was run: as §5
MDA-MB-468 [32] = assay: Induction of apoptosis in human MDA-MB-468 cells assessed as decrease in Bcl2 expression at 10 to 30 uM by Western blot analysis; type: functional, cell-based; settings: dose microM 10-30; how it was run: as §1
MDA-MB-468 [33] = assay: Antiproliferative activity against human MDA-MB-468 cells assessed as inhibition of cell proliferation by MTT assay; type: functional; settings: read-out: LD50 (the source's name); how it was run: as §3

Cc1ccc(C(=O)[C@@H]2Cc3c(ccc4ccccc34)O2)cc1
Activity (MDA-MB-468 [1]): Active
Activity (MDA-MB-468 [2]): inactive
CC50 (MDA-MB-231): 19 µM
CC50 (4T1): 21 µM
Activity (MDA-MB-468 [3]): Dose-dependent effect
Activity (MDA-MB-468 [4]): Dose-dependent effect
Activity (MDA-MB-468 [5]): 69%
selectivity ratio [6]: 3.87
Selectivity Index [7]: 2.76
Activity (MCF7 [8]): 61%
Activity (WI-38 [9]): Non-Toxic
Activity (MDA-MB-468 [10]): inactive
Activity (MCF7 [11]): Active
Activity (MCF7 [12]): Tde
selectivity ratio [13]: 3.41
CC50 (MCF7 [14]): 17 µM
Activity (MDA-MB-468 [15]): Active
Activity (MDA-MB-468 [16]): 63 µm
Activity (MCF7 [17]): Dose-dependent effect
Activity (WI-38 [18]): Non-Toxic
Activity (MDA-MB-468 [19]): Dose-dependent effect
Activity (MDA-MB-468 [20]): Active
Activity (MDA-MB-468 [21]): Active
Activity (WI-38 [22]): Non-Toxic
Activity (MCF7 [23]): Dose-dependent effect
CC50 [24]: 58 µM
Activity (MDA-MB-468 [25]): 32 µm
Activity (MDA-MB-468 [26]): Tde
selectivity ratio [27]: 3.05
Activity (MCF7 [28]): inactive
Activity (MCF7 [29]): Dose-dependent effect
Activity (MDA-MB-468 [30]): Active
Activity (WI-38 [31]): Non-Toxic
Activity (MDA-MB-468 [32]): Active
CC50 (MDA-MB-468 [33]): 15 µM
